Reference: ChEMBL document CHEMBL1765003, “Discovery of (1S,2R,3R)-2,3-dimethyl-2-phenyl-1-sulfamidocyclopropanecarboxylates: novel and highly selective aggrecanase inhibitors” (J Med Chem, 2011)

How the values were obtained:
[1] = biological target: T1, A disintegrin and metalloproteinase with thrombospondin motifs 4 (Homo sapiens, UniProt O75173); assay: Inhibition of human recombinant aggrecanase 1 after 150 mins by fluorescence plate reader
T1 sequence (O75173 whole entry): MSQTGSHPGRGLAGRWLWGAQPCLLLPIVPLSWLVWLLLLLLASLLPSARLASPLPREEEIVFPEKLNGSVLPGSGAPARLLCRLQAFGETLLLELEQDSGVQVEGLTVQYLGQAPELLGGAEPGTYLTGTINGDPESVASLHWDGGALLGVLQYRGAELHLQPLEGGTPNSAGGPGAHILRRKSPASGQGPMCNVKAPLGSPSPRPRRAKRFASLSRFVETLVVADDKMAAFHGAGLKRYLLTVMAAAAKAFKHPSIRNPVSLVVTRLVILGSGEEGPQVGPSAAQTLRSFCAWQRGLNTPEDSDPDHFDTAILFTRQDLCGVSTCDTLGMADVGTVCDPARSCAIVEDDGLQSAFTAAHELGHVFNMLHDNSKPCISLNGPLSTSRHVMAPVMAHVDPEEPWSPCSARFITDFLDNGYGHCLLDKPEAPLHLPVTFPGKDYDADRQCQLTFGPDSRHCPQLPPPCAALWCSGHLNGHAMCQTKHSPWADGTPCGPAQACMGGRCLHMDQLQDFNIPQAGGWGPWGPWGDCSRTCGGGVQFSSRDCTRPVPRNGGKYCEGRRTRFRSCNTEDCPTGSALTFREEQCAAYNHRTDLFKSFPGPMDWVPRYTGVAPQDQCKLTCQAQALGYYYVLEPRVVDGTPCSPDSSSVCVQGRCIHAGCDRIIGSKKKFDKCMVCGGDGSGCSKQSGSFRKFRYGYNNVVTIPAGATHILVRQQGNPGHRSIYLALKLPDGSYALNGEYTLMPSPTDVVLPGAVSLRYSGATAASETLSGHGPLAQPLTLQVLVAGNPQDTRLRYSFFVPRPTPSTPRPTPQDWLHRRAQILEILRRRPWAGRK

[2] = biological target: T2, A disintegrin and metalloproteinase with thrombospondin motifs 5 (Homo sapiens, UniProt Q9UNA0); assay: Inhibition of human recombinant aggrecanase 2 after 150 mins by fluorescence plate reader
T2 sequence (Q9UNA0 whole entry): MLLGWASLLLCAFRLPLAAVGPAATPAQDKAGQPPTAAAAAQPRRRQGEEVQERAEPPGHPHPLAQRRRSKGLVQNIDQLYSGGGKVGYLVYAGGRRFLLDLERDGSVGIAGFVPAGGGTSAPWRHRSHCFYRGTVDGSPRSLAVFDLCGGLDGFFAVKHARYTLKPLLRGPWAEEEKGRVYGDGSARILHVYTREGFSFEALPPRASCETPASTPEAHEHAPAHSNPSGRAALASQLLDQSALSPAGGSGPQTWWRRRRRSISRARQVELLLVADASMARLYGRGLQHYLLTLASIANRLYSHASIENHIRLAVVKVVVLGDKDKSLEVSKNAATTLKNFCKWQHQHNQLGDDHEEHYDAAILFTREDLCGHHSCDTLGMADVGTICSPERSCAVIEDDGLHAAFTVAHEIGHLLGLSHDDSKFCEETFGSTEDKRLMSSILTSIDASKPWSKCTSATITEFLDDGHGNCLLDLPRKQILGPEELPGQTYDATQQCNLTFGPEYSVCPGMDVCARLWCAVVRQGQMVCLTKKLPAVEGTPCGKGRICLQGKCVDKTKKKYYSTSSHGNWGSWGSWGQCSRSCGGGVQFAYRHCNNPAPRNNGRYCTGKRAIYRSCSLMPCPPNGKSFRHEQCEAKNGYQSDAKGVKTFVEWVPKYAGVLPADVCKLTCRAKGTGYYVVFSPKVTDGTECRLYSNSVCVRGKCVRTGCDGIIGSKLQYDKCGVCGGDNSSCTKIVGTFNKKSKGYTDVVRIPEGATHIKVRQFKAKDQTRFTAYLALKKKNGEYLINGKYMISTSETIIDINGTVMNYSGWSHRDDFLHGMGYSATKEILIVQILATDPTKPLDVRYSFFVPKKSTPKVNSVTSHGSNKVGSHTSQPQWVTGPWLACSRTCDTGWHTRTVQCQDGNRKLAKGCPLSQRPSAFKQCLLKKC

[3] = Half life in Sprague-Dawley rat at 10 mg/kg, po; type: ADME, organism-based; design: dose 10 mg/kg, route oral; settings: in vivo
[4] = biological target: Matrix metalloproteinase-14 (Homo sapiens, UniProt P50281); assay: Inhibition of human recombinant MMP14 after 60 mins by fluorescence plate reader
Summary of the method: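 Recombinant human enzyme at 20 ng/mL with 10 μM MOCAc-Lys-Pro-Leu-Gly-Leu-A2pr(Dnp)-Ala-Arg-NH₂, in 100 mM Tris-HCl pH 7.5, 150 mM NaCl, 10 mM CaCl₂, 0.05% Brij-35. Enzyme pretreated with inhibitor for 15 min at 25 °C, then substrate added. Fluorescence (ex 325, em 405 nm) read at 60 min. IC50 taken from three points in the linear range; mean of ≥2 determinations.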

[5] = biological target: Matrix metalloproteinase-9 (Homo sapiens, UniProt P14780); assay: Inhibition of human recombinant MMP9 after 60 mins by fluorescence plate reader
Sequence of Matrix metalloproteinase-9 (P14780 whole entry): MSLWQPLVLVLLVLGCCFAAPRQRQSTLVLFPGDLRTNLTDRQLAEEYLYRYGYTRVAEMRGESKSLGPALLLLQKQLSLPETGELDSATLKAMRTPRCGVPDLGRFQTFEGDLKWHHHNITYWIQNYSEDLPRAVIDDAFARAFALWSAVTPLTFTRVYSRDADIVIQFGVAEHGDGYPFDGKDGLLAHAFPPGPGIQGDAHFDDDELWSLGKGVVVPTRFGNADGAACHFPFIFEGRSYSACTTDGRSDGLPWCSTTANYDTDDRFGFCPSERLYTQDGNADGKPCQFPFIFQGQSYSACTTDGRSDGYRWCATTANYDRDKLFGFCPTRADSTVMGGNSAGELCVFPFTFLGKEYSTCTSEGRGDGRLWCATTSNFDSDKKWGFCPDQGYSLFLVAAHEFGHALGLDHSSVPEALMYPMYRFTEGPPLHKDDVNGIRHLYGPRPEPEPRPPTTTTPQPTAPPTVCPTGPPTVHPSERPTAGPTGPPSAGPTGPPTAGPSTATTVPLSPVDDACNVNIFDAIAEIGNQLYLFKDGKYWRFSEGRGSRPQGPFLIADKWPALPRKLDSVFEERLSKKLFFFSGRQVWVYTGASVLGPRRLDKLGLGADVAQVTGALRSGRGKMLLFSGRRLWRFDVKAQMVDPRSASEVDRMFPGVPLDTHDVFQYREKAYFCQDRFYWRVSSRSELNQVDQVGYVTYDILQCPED
Summary of the method: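 rh-MMP-9 at 4 ng/mL with 10 μM MOCAc-Pro-Leu-Gly-Leu-A2pr(Dnp)-Ala-Arg-NH₂, in 100 mM Tris-HCl pH 7.5, 150 mM NaCl, 10 mM CaCl₂, 0.05% Brij-35. Enzyme and inhibitor preincubated for 15 min at 25 °C before substrate. Fluorescence (ex 325/em 405 nm) read at 60 min. IC50 from three linear-range points; ≥2 runs averaged.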

Cytochrome P450 2C19 = Cytochrome P450 2C19 (Homo sapiens, UniProt P33261); assay: Inhibition of CYP2C19 at up to 50 uM; type: ADME
Sequence of Cytochrome P450 2C19 (P33261 whole entry): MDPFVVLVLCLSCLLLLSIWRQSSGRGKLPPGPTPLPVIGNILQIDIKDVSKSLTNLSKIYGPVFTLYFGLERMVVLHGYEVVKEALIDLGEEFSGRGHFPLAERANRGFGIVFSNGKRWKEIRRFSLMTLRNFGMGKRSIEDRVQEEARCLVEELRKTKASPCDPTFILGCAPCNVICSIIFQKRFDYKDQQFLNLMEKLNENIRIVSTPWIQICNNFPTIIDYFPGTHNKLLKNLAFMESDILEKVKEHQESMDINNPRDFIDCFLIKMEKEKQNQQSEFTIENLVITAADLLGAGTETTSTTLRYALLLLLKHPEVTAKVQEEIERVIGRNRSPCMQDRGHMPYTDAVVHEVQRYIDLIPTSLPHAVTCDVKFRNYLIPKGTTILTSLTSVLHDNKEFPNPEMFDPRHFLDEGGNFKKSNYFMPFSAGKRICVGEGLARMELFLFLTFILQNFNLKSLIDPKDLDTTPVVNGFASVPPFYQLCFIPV

Cytochrome P450 2D6 = Cytochrome P450 2D6 (Homo sapiens, UniProt P10635); assay: Inhibition of CYP2D6 at up to 50 uM; type: ADME
Sequence of Cytochrome P450 2D6 (P10635 whole entry): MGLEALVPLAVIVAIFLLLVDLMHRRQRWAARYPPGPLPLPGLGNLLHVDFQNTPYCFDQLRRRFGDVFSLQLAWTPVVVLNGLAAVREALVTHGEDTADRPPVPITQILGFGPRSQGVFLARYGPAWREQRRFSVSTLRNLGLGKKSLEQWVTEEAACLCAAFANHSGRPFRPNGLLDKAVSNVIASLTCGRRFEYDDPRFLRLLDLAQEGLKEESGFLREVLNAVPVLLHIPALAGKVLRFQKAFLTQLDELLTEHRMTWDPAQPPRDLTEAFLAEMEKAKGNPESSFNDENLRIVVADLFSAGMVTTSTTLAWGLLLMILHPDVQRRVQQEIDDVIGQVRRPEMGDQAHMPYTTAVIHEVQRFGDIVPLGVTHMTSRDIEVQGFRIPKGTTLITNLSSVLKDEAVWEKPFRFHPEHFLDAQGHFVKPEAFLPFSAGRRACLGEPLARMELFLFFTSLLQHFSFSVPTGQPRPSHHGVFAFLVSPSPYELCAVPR

Collagenase 3 = Collagenase 3 (Homo sapiens, UniProt P45452); assay: Inhibition of human recombinant MMP13 after 60 mins by fluorescence plate reader
Summary of the method: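 rh-MMP-13 at 40 ng/mL with 5 μM 7-MCA-Pro-CHA-Gly-NVal-His-Ala-DPA, in Tris-HCl pH 7.5/NaCl/CaCl₂/0.05% Brij-35. Pretreatment with inhibitor for 15 min at 25 °C, then substrate started the reaction. Fluorescence (ex 325/em 405 nm) read at 60 min. IC50 from three central linear points, averaged over ≥2 determinations.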

[6] = Oral bioavailability in Sprague-Dawley rat at 10 mg/kg; type: ADME, organism-based; settings: Sprague-Dawley, in vivo
Stromelysin-1 = Stromelysin-1 (Homo sapiens, UniProt P08254); assay: Inhibition of human recombinant MMP3 after 60 mins by fluorescence plate reader
Sequence of Stromelysin-1 (P08254 whole entry): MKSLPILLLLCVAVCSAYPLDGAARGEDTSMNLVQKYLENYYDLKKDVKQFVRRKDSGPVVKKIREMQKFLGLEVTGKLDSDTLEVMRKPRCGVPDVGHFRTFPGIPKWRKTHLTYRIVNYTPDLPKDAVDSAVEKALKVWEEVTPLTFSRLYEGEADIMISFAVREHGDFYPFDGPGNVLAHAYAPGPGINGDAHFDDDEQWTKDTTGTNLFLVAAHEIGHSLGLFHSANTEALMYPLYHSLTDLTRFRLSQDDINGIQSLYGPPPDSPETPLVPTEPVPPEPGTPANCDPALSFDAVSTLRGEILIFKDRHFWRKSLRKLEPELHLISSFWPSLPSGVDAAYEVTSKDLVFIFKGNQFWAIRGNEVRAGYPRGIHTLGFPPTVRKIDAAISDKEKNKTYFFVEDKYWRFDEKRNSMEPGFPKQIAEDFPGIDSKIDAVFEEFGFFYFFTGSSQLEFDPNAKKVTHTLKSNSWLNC
Summary of the method: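 rh-MMP-3 at 40 ng/mL with 10 μM MOCAc-Arg-Pro-Lys-Pro-Val-Glu-Nva-Trp-Arg-Lys(Dnp)-NH₂, in Tris-HCl pH 7.5/NaCl/CaCl₂/Brij-35 buffer. Inhibitor preincubated for 15 min at 25 °C. Fluorescence (ex 325/em 405 nm) read at 60 min. IC50 from three central linear points; at least two determinations averaged.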

- IC50 [1]: 23 nM
- IC50 [2]: 8.4 nM
- half-life [3]: 240 min
- IC50 [4]: > 10 µM
- IC50 [5]: > 10 µM
- inhibition (INH) (Cytochrome P450 2C19): Not Active
- inhibition (INH) (Cytochrome P450 2D6): Not Active
- IC50 (Collagenase 3): > 10 µM
- bioavailability [6]: 103%
- IC50 (Stromelysin-1): 9.6 µM
Structure (SMILES): C[C@@H]1[C@](C)(c2ccccc2)[C@]1(NS(=O)(=O)N1CCc2c(nc3cc(F)ccn23)C1)C(=O)O
